The full list was thinned out, with hits kept by preference.
ABCB6 inh 2 – blocks the human ABCB6 transporter; fluorescence ratio to DMSO, % at 10 µM; 360,000 tested, 0.19% active; K562-ABCB6 porphyrin accumulation, flow cytometry, 1 h; stronger effect = lower value;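 active = fluorescence ratio to DMSO below 75%, the collection mean minus 3 SD; inconclusive = too few cells collected in the well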;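 note: signal is porphyrin accumulated inside mitochondria; lower ratio means ABCB6 inhibition with less porphyrin fluorescence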
Target sequence (Q9NP58 whole entry, looked up): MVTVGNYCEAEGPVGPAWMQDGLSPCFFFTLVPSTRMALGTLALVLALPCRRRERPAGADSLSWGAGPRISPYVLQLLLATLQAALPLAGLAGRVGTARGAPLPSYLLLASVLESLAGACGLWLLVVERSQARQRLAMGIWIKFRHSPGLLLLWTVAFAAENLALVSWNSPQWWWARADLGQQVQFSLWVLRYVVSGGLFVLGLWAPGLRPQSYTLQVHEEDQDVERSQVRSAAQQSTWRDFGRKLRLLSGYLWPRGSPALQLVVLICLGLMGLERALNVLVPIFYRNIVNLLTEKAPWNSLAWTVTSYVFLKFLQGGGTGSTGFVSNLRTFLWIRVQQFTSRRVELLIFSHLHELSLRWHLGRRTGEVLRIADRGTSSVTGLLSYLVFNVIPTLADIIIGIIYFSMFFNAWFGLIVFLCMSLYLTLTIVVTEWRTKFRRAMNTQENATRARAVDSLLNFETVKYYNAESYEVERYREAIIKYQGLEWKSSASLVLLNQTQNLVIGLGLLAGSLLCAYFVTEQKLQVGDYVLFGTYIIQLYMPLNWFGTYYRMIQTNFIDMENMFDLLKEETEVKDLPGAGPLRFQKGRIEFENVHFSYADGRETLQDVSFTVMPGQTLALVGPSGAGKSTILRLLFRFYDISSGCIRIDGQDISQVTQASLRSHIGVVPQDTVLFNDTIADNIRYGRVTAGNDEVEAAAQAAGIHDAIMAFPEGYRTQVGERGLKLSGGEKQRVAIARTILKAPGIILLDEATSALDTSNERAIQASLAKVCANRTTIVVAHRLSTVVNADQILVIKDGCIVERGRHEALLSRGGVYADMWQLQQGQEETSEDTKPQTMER
Myeloid diff MLP – promotes myeloid progenitor differentiation; ER-HoxA9 myeloid progenitors, lysozyme-GFP differentiation, flow cytometry; calls only at 10 µM; 360,000 tested, 1% active; AID 624256;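 active = normalized GFP-positive differentiation at or above the plate's own cutoff, the solvent-only control mean plus 3 SD; inconclusive = no clear call, values can overlap the other calls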;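 note: cells exposed to compound for four days before flow analysis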
XiGFP reactiv – activators of X-chromosome reactivation in mouse fibroblasts; XiGFP mouse fibroblasts, % GFP-positive cells imaging, 3 d; cells co-treated with 5-aza-dC sensitizer; scaled so ellipticine positive control = 100%; activation, % at 7.58 µM; 360,000 tested, 0.055% active; AID 743238;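 active = mean normalized replicate activation at least 10% and every replicate at or above 10%; inconclusive = only one of the two criteria met; inactive = mean below 10% and not all replicates reach 10%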
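Material: XiGFP fibroblasts, SV40-immortalized. Buffer or medium: DMEM plus 5-aza-dC sensitizer. Compound: single concentration per compound, delivered by pin transfer. Times: 3 days compound exposure. Controls: ellipticine 6 µM.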
A number is an active result; 0 = inactive; ? = inconclusive; - = no result given; + = active, no number.

SMILES	ABCB6 inh 2	Myeloid diff MLP	XiGFP reactiv
O=C(O)CSc1c(-c2ccccc2)c2cc(Cl)ccc2[nH]c1=O	0	0	0
CN(C)c1ccc2c(c1)[C@@H]1C[C@@H](CC(=O)NCc3ccc4c(c3)OCO4)O[C@H](CO)[C@@H]1O2	-	-	0
C[C@H](CO)N1C[C@H](C)[C@@H](CN(C)C(=O)CN(C)C)Oc2cc(Br)ccc2S1(=O)=O	-	-	0
CC1=CC(=C(C#N)c2nc3ccccc3s2)C=C(C)N1c1ccc(F)cc1	0	0	0
Cc1ccc(S(=O)(=O)Nc2ccc3c(c2)C(=O)N([C@@H](C)CO)C[C@H](C)[C@@H](CN(C)Cc2ccncc2)OCCCC[C@@H](C)O3)cc1	-	-	0
NC(=O)c1ccc(N2CCN(c3ccccc3O)CC2)c([N+](=O)[O-])c1	0	0	0
CCCCN1C(=O)/C(=C/C=C2\Oc3ccccc3N2CC)SC1=S	0	+	0
O=C(C1CCC1)N1CC2(C1)[C@@H](c1ccccc1)[C@H](CO)N2C(=O)CC1CC1	-	-	0
CCC(=O)N(C)C[C@@H]1Oc2cc(C#CC3CC3)ccc2S(=O)(=O)N([C@@H](C)CO)C[C@H]1C	-	-	0
O=C(Nc1ccccc1-c1nc2ccccc2[nH]1)c1ccc(N2C(=O)CCC2=O)cc1	0	+	0
COc1ccc(S(=O)(=O)Nc2ccc3c(c2)C(=O)N([C@H](C)CO)C[C@@H](C)[C@H](CN(C)CC2CC2)OCCCC[C@@H](C)O3)cc1	-	-	0
COc1ccc2c3c([nH]c2c1)[C@H](CO)N(CC1CC1)CC31CN(C(=O)c2cccc(F)c2)C1	-	-	0
CNC(=O)COC(=O)c1cc(SC)ccc1Cl	0	+	0
Cc1ccc(/C=C2/NC(=O)N(Cc3ccccc3F)C2=O)s1	0	+	0
CCN(C(=O)C1CCN(S(=O)(=O)c2ccc3c(c2)oc(=O)n3C)CC1)c1cccc(C)c1	0	+	0
CCN1C(=O)N[C@@H](c2cccc(C(F)(F)F)c2)[C@@H](C(=O)OC)[C@H]1C	0	0	0
CO[C@H]1CN(C)C(=O)c2ccc(NS(C)(=O)=O)cc2OC[C@H](C)N(C(=O)C2CC2)C[C@@H]1C	-	-	0
Cc1sc2nc(C3CC3)nc(SCC(=O)N3c4ccccc4CC3C)c2c1C (stereo not given)	0	+	-
CC(OC(=O)c1nn(C)c(=O)c2ccccc12)C(=O)Nc1ccc(S(N)(=O)=O)cc1 (stereo not given)	0	+	0
N#C/C(=C/c1ccccc1)C(=O)NCc1ccccc1	0	0	0
N/C(=N\c1nc(CSc2nc3ccccc3s2)cc(=O)[nH]1)Nc1ccc(F)cc1	0	0	35
CN1CCc2c(sc(/N=C/c3cc(Cl)ccc3O)c2C#N)C1	0	0	0
COCCN1C(=O)CSCC1(C)C(=O)Nc1c(C)cccc1C (stereo not given)	-	0	0
COC(=O)c1ccc(NC(=O)C2CCN(C(=O)c3cc(OC)c(OC)c(OC)c3)CC2)cc1	0	0	-
COc1cc(CN2CC3(CN(C(=O)Nc4c(C)noc4C)C3)c3c(n(C)c4cc(OC)ccc34)[C@H]2CO)cc(OC)c1	-	-	0
SMILES	ABCB6 inh 2	Myeloid diff MLP	XiGFP reactiv
C[C@@H]1CN([C@H](C)CO)C(=O)c2cccc(NC(=O)Nc3ccc4c(c3)OCO4)c2O[C@H]1CN(C)Cc1ccncc1	-	-	0
Cc1cc(C)nc(-n2nc(C)cc2NC(=O)CN2CCC(C)CC2)n1	0	+	-
CN1CCN(NS(=O)(=O)c2ccc(Cl)cc2)CC1	0	0	0
CN1CCN(c2cc(=O)n(Cc3ccc(F)cc3)c(=O)[nH]2)CC1	0	0	0
Cc1ccc(NC(=O)CSc2nnc(C)n2CC2CCCO2)cc1 (stereo not given)	0	+	0
Cc1ccc(-c2csc(N=C(N)N)n2)cc1	0	0	0
CC(C)N1CCc2c(sc(NC(=O)Cc3ccccc3)c2C(N)=O)C1	0	0	0
O=C(Nc1ccccc1N1CCCC1)c1ccc([N+](=O)[O-])o1	0	+	0
CC(C)COC(=O)N(C)C[C@H]1OCc2cnnn2CCCC(=O)N([C@@H](C)CO)C[C@@H]1C	-	-	0
CCN(c1ccccc1)S(=O)(=O)c1ccc(NC(=O)c2nc(S(C)(=O)=O)ncc2Cl)cc1	37	?	-
Cc1ccc(-n2nnnc2Sc2nc([N+](=O)[O-])nn2C)c(C)c1	0	0	-
CCCNC(=O)N1CC(=O)N2[C@H](C1)[C@@H](c1ccc(-c3ccccc3)cc1)[C@@H]2CO	-	-	0
C/C=C/c1ccc2c(c1)O[C@H](CN(C)C(=O)NC(C)C)[C@@H](C)CN([C@H](C)CO)S2(=O)=O	-	-	0
Nc1ccccc1Nc1cc(-c2ccccc2)nn1-c1ccccc1	0	+	0
O=C(C[C@H]1CC[C@H]2[C@@H](COC[C@H](O)CN2Cc2cccc(F)c2)O1)NCC1CCCCC1	-	-	0
Cn1c(=O)oc2cc(S(=O)(=O)NC3CCCCC3)ccc21	0	0	0
CCOC(=O)/C(C#N)=C\C=C1C=CN(C)C=C1	0	+	-
COCCCNC(=O)c1ccc(Cn2c(=O)c3ccccc3n(Cc3ccccc3C)c2=O)cc1	0	0	-
COc1ccccc1CNC(=O)C[C@H]1CC[C@H]2[C@@H](COC[C@@H](O)CN2C(=O)Nc2ccc(C(F)(F)F)cc2)O1	-	-	0
O=[N+]([O-])c1cc(C2Nc3cccc4cccc(c34)N2)ccc1Cl	0	+	0
Cc1ccc(-c2nsc(SCC(=O)NCC3CCCO3)n2)cc1 (stereo not given)	0	0	0
C[C@H]1CCCCO[C@H](CN(C)S(=O)(=O)c2ccc(Cl)cc2)[C@@H](C)CN([C@@H](C)CO)C(=O)c2cc(NS(=O)(=O)c3cn(C)cn3)ccc2O1	-	-	0
CC(=O)Nc1ccc2c(c1)C(=O)N(C)[C@H]1CC[C@@H](CC(=O)NC3CCCCC3)O[C@@H]1CO2	-	-	0
C=C1C(=O)[C@]23C[C@H]1CC[C@H]2[C@]1(C)[C@@H](O)CC[C@@](C)(C(=O)O)[C@H]1C[C@@H]3O	0	+	0
COc1cc(/C=C/C(=O)c2ccc3c(c2)OCCO3)cc(Br)c1OCC(=O)N(C)C	0	+	?
SMILES	ABCB6 inh 2	Myeloid diff MLP	XiGFP reactiv
Cc1ccc(C(=O)NNC(=O)CSc2nnc(CNc3ccc(F)cc3)n2C)cc1	-	-	0
N#CC1=C(N)Oc2cc(N)ccc2C1c1ccc(F)cc1F (stereo not given)	0	+	0
Cc1[nH]c(=O)[nH]c(=O)c1NC(=O)c1sc2nc3c(C)cccc3cc2c1N	0	+	0
Cc1cccc(OCC(O)CNC(=O)c2ccccc2C(=O)O)c1 (stereo not given)	0	0	-
CCOC(=O)COn1c(=O)c[n+]([O-])c2ccccc21	0	+	-
CCCNC(=O)N1C[C@@H]2[C@H](c3ccccc31)[C@@H](CO)N2C(=O)Nc1ccccc1	-	-	0
C[C@@H]1CCCCO[C@H](CN(C)S(=O)(=O)c2ccc(Cl)cc2)[C@@H](C)CN([C@H](C)CO)C(=O)c2cc(NC(=O)CCCCCC(=O)Nc3ccccc3N)ccc2O1	-	-	0
Cc1ccc(S(=O)(=O)N(C)C[C@H]2Oc3ccc(NC(=O)Nc4ccccc4)cc3CC(=O)N([C@H](C)CO)C[C@@H]2C)cc1	-	-	23.3
CC1(C(=O)NS(=O)(=O)c2cccc(C#N)c2)CCN1C(=O)C1(c2ccc(Cl)cc2)CC1 (stereo not given)	0	0	0
COCCNc1nnc(Cc2ccccc2)c(=O)[nH]1	0	+	0
COc1ccc2cc3cc(C(=O)N4CCCCCC4)oc3nc2c1	0	0	-
CCC(=O)N[C@H]1C=C[C@H](CC(=O)NCc2ccccc2OC)O[C@@H]1CO	-	-	0
COc1ccc(NC(=O)Nc2ccc3c(c2)CC(=O)N([C@H](C)CO)C[C@H](C)[C@@H](CN(C)S(=O)(=O)c2ccc(F)cc2)O3)cc1	-	-	14.7

Assay outcomes from PubChem BioAssay.
